Compounds with a hit are over-represented: about 1.1% of the library has one in this group of screens.
Thrombin inh: human alpha-thrombin inhibitors, primary screen, counter-screen for coagulation protease inhibitor project, biochemical, 1536-well, fluorogenic AMC substrate | Prothrombin (Homo sapiens), P00734 | Boc-VPR-AMC fluorogenic substrate cleavage | inhibition, % at 5 µM | 220,000 compounds, 0.26% hits | AID 1046, 2008;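 active means inhibition at or above 40%; inactive means inhibition below 40%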;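 further: 0% = enzyme with no compound and 100% = wells without enzyme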
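Material: human alpha-thrombin protein; Also added: Boc-VPR-AMC substrate, 15 µM final; Timing: enzyme reaction carried out at room temperature; Signal: fluorescence, ex 355 nm, em 460 nm; Measure: % inhibition of thrombin; Controls: enzyme without compound as high, wells lacking enzyme as low.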
FXIIa inh 1536: human FXIIa protease inhibitors, primary screen, biochemical, 1536-well. Coagulation factor XII (Homo sapiens), P00748. purified FXIIa, Boc-QGR-AMC fluorogenic substrate, 2 h. inhibition, % at 5 µM. 220,000 compounds, 0.3% hits; in the data active means inhibition above about 40%;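 further: 0% = enzyme with no compound and 100% = blank without enzyme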
Calb biofilm kill: clotrimazole potentiators killing C. albicans biofilm, primary screen, 4-compound mixtures. C. albicans biofilm persisters + clotrimazole, fluorescence viability; primary screen in compound mixtures of four per well. AID 1242, 2008. inhibition, % at 7.6 µM. 120,000 compounds, 0.02% hits;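 active means inhibition above 30.3% in the primary screen of four-compound pools, then above 30% when the compound was retested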;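 further: compounds exposed to preformed 24 h biofilms for 48 h; 0% = untreated biofilm control and 100% = clotrimazole plus chlorhexidine kill blank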
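Incubation: 24 h biofilm formation, then 48 h compound exposure, 37 °C | Material: C. albicans biofilms | Buffer or medium: RPMI/MOPS medium, pH 7.0 | Measured by: 2-h Alamar Blue fluorescence, 535/590 nm excitation/emission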
Hep lipid drop: inhibitors of hepatocyte lipid droplet formation, primary screen, imaging, high-throughput imaging, BODIPY stain; AML12 mouse hepatocytes, oleate lipid droplets; inhibition, % at 6.5 µM; 240,000 compounds, 0.4% hits;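 active means lipid droplet intensity inhibited by at least 50%, with more than 500 cells counted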
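Assay system: AML12 hepatocytes (mouse); Probe or stimulus: oleic acid at 100 µM to induce lipid droplet formation; Dosing: compound at 6.5 µM only; Schedule: compound with oleate, overnight; Detection: fluorescence imaging, 20x objective, two fields per well; Measure: % inhibition of lipid droplet signal.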
FXIa inh: human FXIa protease inhibitors, primary screen, biochemical, 1536-well; 220,000 compounds, 0.14% hits; inhibition, % at 5 µM; Coagulation factor XI (Homo sapiens), P03951; purified FXIa, Boc-Glu-Ala-Arg-AMC fluorogenic substrate;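 active means inhibition of at least 40%; inactive means inhibition below 40%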;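 further: fluorescence of freed AMC excited at 355 nm; 0% = enzyme without compound and 100% = no enzyme blank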
Target sequence (P03951 19-387 limits assumed): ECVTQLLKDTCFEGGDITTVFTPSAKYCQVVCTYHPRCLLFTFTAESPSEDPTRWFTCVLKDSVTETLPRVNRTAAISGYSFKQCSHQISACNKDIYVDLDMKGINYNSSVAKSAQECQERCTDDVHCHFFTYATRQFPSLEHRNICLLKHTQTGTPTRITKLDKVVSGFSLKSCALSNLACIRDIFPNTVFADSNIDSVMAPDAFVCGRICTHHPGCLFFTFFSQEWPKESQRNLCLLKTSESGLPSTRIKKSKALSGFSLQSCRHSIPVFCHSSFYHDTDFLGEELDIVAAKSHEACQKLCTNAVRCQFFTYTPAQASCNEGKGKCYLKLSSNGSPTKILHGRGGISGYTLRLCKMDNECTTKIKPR
Target sequence (P03951 388-625 limits assumed): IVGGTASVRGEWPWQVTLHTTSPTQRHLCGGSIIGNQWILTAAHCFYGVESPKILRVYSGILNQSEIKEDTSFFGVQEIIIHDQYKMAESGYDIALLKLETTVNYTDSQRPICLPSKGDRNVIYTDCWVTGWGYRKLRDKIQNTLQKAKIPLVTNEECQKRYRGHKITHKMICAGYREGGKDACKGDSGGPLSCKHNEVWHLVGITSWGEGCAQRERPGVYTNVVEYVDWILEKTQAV
hK5 inh: human KLK5 protease inhibitors, primary screen, biochemical, 1536-well; 210,000 compounds, 0.59% hits; AID 873, 2007; recombinant hK5, fluorogenic AMC substrate cleavage; inhibition, % at 5 µM;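 active means inhibition of 40% or more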;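 further: 0% = enzyme controls without compound and 100% = no-enzyme blanks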
Lipid drop inh: hepatocyte lipid droplet accumulation inhibitors, confirmation, imaging, AML12 mouse hepatocytes, single concentration, high-content | inhibition, % at 5.2 µM | BODIPY lipid droplet imaging; droplets induced with 100 µM oleic acid | shares compounds with Hep lipid drop | 870 compounds, 65% hits | AID 463183, 2010;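 active means inhibition of lipid droplet metric at least 50%, with more than 300 cells in each of four replicates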;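 further: plate controls were DMSO with oleic acid for no effect and 5 µM Triacsin-C for full effect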
AML12 cytotox: AML12 hepatocyte cytotoxicity, counter-screen for hepatic lipid droplet formation project, imaging, DAPI nuclear morphology imaging. shares compounds with Hep lipid drop. AML12 mouse hepatocytes; active compounds read high; cells fed 100 µM oleate overnight. z-score at 5 µM. 870 compounds, 3% hits. AID 463200, 2010; in the data active means z-score above about 6.3;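 further: compound exposure lasted overnight at 37 °C before fixation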
AML12 tox ATP: AML12 hepatocyte cytotoxicity, confirmation, cytotoxicity control for hepatic lipid droplet formation project, cell-based, single concentration; shares compounds with Hep lipid drop; AML12 mouse hepatocyte viability, ATP luminescence; cells loaded with 100 µM oleic acid; cytotoxicity, % at 50 µM; 530 tested, under 10 active;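 active means cytotoxicity above 50% in each of four replicates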;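 further: compound exposure lasted overnight at 37 °C before the ATP read; 0% = DMSO-treated cells and 100% = wells with no cells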
Numbers without * were called inactive; . = not tested or not shown.

SMILES | Thrombin inh | FXIIa inh 1536 | Calb biofilm kill | Hep lipid drop | FXIa inh | hK5 inh | Lipid drop inh | AML12 cytotox | AML12 tox ATP
COc1ccc(S(=O)(=O)N2CCOCC2)cc1NC(=O)c1ccccc1C | . | . | . | 51* | . | . | -13 | -0.58 | .
C=CCN1C(=O)/C(=C\c2ccco2)C(C(=O)OC)=C1C | 11 | 14 | 8 | 3 | 16 | -10 | . | . | .
CCN(CC)C(=O)c1cn(CC)c(=O)c2cc(OC)c(OC)cc12 | 4 | 8 | . | 3 | 4 | -19 | . | . | .
Cc1ccc(-n2nc3c(=O)n(CC(=O)NCCCc4ccccc4)nc(C)c3c2C)cc1 | . | . | . | 65* | . | . | 81* | -0.42 | 27
COc1ccccc1NC(=O)c1cc(S(=O)(=O)N2CCOCC2)ccc1Cl | -5 | 10 | . | 0 | 0 | -15 | . | . | .
O=C(CCSc1ccccc1)N1CCOCC1 | -2 | 12 | . | 0 | 10 | 1 | . | . | .
CCc1ccc(C(=O)CSc2nc3cc(S(=O)(=O)N4CCOCC4)ccc3n2CC)cc1 | -8 | 6 | -15 | 115* | 6 | -6 | 22 | -0.57 | .
Cc1nc(SCC(=O)Nc2ccc(OCc3ccccc3)cc2)n[nH]1 | 0 | 7 | 9 | 23 | 0 | . | . | . | .
O=C(Nc1nc(-c2ccncc2)cs1)c1ccco1 | -7 | 13 | . | . | 1 | -8 | . | . | .
Cc1[nH]n(-c2ccccc2)c(=O)c1N=Nc1cccc(Cl)c1 | . | . | . | 64* | . | . | 101* | -0.057 | 0
CCCC(=O)Nc1c2c(nc3ccccc13)N(c1ccccc1)CC2 | -6 | -8 | 9 | 52* | -2 | -9 | 44 | 0.44 | .
Cc1ccc2[nH]c(C)c(CC(=O)NCc3ccccc3)c2c1 | . | . | . | 72* | . | . | 68* | 0.27 | 8
N/C(Cc1ccc(Cl)cc1Cl)=N\OC(=O)c1ccc(Br)o1 | 0 | 8 | 14 | 57* | 1 | 1 | 2 | -0.22 | .
COc1ccc(NC(=O)CN(C)C(=O)c2ccc3c(c2)S(=O)(=O)N=C2CCCCCN23)cc1 | . | . | . | 23 | . | . | . | . | .
FC(F)(F)c1cc(N2CCOCC2)nc(-c2ccccc2)n1 | -4 | 11 | -8 | 0 | 7 | -10 | . | . | .
O=C(c1ccc(Cl)cc1)C1CCN(C(=O)NC2CCCCC2)CC1 | -7 | 8 | . | 70* | -5 | -14 | 85* | -0.19 | 10
COc1ccccc1N1CCN(C(=O)CSc2nc3ccccc3nc2N2CCC(C)CC2)CC1 | . | . | . | 52* | . | . | 26 | 0.4 | .
COC(=O)Cc1c(C)nc2nc(-c3ccc(Cl)cc3)[nH]n2c1=O | -5 | 4 | . | 15 | -7 | -3 | . | . | .
CC(=O)NC(NC(=S)Nc1cccc(Br)c1)C(Cl)(Cl)Cl (stereo not drawn) | -7 | 0 | 21 | 24 | -6 | -5 | . | . | .
COc1ccc(NC(=O)CSc2nc3ccccc3nc2N2CCCC2)cc1Cl | . | . | . | 64* | . | . | 96* | -0.14 | 5
CCS(=O)(=O)c1nc(S(=O)(=O)c2ccc(C)cc2)c(N2CC(C)CC(C)C2)s1 (stereo not drawn) | . | . | . | -7 | . | . | . | . | .
CN(C)c1ccc(C(=S)N2CCCCCC2)cc1 | 2 | 7 | . | 12 | -1 | 3 | . | . | .
O=C(COc1ccc2c3c(c(=O)oc2c1)CCCC3)NCc1ccccn1 | . | . | . | -3 | . | . | . | . | .
Cc1occc1C(=O)N/N=C/c1ccc(OCc2ccccc2)cc1 | 0 | 5 | 18 | 60* | 3 | 3 | 17 | 0.71 | .
COCCn1c(-c2ccc(Br)cc2)nc2oc3cc(OC)ccc3c(=O)c2c1=O | -6 | 2 | 16 | -11 | -17 | 4 | . | . | .
SMILES | Thrombin inh | FXIIa inh 1536 | Calb biofilm kill | Hep lipid drop | FXIa inh | hK5 inh | Lipid drop inh | AML12 cytotox | AML12 tox ATP
COC(=O)c1ccc(-c2noc(CN(C)CC3CCCCO3)n2)cc1 (stereo not drawn) | 9 | 22 | 28 | 50* | 10 | 16 | 8 | 0.057 | .
O=C(NC1CCCc2c1cnn2-c1cc(F)cc(F)c1)c1ccccn1 (stereo not drawn) | . | . | . | 64* | . | . | 100* | 0.75 | 12
c1ccc(-c2nc(N3CCOCC3)cc(N3CCOCC3)n2)cc1 | 0 | 3 | 20 | 67* | -1 | -7 | 92* | -0.2 | 25
Cc1ccc(-n2nc(C)c3c(=O)[nH]c(C(F)(F)F)nc32)cc1 | -10 | 4 | 12 | 74* | 1 | -8 | 12 | -0.31 | .
Cc1cc(C(=O)NC2CCCc3c2cnn3-c2ccc(C)c(C)c2)nc(C)n1 (stereo not drawn) | . | . | . | 58* | . | . | 62 | -1.1 | 0
Cc1ccc(C(C(=O)NC(C)(C)C)N(Cc2ccco2)C(=O)CCC(=O)Nc2ccccn2)cc1 (stereo not drawn) | . | . | . | 50* | . | . | 44 | 0.56 | .
CCOC(=O)N1CCN(C(=O)c2ccccc2NC(=O)c2ccc(Br)cc2)CC1 | -5 | -1 | 15 | 2 | -7 | -9 | . | . | .
Cc1cc(C)n2ncc(/C(N)=N/OC(=O)Nc3ccccc3)c2n1 | 5 | 16 | 6 | -10 | 7 | 18 | . | . | .
Cc1nc(NC(=O)c2ccc(OCC(C)C)cc2)sc1Cc1ccc2c(c1)OCO2 | -4 | . | 7 | 63* | -5 | -6 | 98* | -0.18 | 6
O=C(c1nc2ccccc2s1)N1CCSCC1 | 4 | 15 | . | 8 | 8 | -4 | . | . | .
O=S(=O)(Nc1ccccc1Cl)c1ccc(F)cc1 | -5 | 11 | . | -1 | -2 | -1 | . | . | .
COc1cccc(C(=O)NC2CCCc3c2cnn3-c2cc(C)cc(C)c2)c1 (stereo not drawn) | . | . | . | 74* | . | . | 108* | -0.27 | 10
